Source: ChEMBL document CHEMBL3600378 (J Med Chem, 2015)

Experiments:
[1] = biological target: Beta-3 adrenergic receptor (Homo sapiens, UniProt P13945); assay: Intrinsic activity at human beta3-adrenergic receptor expressed in CHO cells assessed as increase of cAMP level after 30 mins relative to isoproterenol; assay type: functional, cell-based
Procedure, shortened: (§1)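 Stably transfected CHO cells expressing human β1, β2 or β3 or marmoset β3 receptor were grown in Ham's F-12 with 10% FBS and geneticin, seeded at 2×10⁴ cells/well and grown about 20 h. Cells spent 15 min serum-free, then 30 min with compound in medium containing HEPES and isobutylmethylxanthine. Lysate cAMP was measured by kit. […] EC50 is the half-maximal concentration for each compound.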

[2] = biological target: Beta-1 adrenergic receptor (Homo sapiens, UniProt P08588); assay: Agonist activity at human beta1-adrenergic receptor expressed in CHO cells assessed as increase of cAMP level after 30 mins; assay type: functional, cell-based; procedure, shortened: as §1
Sequence of Beta-1 adrenergic receptor (P08588 whole entry): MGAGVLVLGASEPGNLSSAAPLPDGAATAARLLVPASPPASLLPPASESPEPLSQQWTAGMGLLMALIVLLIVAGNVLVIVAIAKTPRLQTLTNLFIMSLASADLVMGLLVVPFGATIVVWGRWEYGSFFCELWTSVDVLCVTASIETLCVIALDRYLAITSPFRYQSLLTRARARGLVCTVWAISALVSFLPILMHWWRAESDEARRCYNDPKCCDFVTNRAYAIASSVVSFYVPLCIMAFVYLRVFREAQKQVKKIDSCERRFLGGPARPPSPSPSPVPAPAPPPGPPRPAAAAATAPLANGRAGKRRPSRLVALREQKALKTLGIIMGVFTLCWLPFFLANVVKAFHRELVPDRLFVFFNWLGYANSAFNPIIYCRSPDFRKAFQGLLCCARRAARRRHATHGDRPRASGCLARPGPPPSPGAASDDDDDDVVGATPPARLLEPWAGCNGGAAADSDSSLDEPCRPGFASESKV

[3] = biological target: Beta-2 adrenergic receptor (Homo sapiens, UniProt P07550); assay: Intrinsic activity at human beta2-adrenergic receptor expressed in CHO cells assessed as increase of cAMP level after 30 mins relative to isoproterenol; assay type: functional, cell-based; procedure, shortened: as §1
Sequence of Beta-2 adrenergic receptor (P07550 whole entry, looked up): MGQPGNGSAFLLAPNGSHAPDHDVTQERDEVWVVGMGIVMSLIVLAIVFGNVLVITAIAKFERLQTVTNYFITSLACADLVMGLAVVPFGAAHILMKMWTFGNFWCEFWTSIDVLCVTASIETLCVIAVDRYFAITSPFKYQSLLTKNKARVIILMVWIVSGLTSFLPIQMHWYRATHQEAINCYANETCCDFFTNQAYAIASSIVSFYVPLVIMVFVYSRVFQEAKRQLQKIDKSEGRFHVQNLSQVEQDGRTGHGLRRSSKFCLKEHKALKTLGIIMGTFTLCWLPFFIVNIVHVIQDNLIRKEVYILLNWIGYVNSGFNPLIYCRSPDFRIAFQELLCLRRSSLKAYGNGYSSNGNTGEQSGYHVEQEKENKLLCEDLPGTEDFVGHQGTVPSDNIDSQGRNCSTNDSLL

Homo sapiens [4] = species: Homo sapiens; assay: Selectivity ratio of EC50 for human beta1-adrenergic receptor to EC50 for human beta3-adrenergic receptor
Homo sapiens [5] = species: Homo sapiens; assay: Selectivity ratio of EC50 for human beta2-adrenergic receptor to EC50 for human beta3-adrenergic receptor
[6] = biological target: T1, Alpha-1A adrenergic receptor (Homo sapiens) (UniProt P35348); assay: Intrinsic activity at human alpha1A-adrenergic receptor expressed in HEK293 cells assessed as calcium flux by fluorescence assay relative to norepinephrine; assay type: functional, cell-based
T1 sequence (whole entry): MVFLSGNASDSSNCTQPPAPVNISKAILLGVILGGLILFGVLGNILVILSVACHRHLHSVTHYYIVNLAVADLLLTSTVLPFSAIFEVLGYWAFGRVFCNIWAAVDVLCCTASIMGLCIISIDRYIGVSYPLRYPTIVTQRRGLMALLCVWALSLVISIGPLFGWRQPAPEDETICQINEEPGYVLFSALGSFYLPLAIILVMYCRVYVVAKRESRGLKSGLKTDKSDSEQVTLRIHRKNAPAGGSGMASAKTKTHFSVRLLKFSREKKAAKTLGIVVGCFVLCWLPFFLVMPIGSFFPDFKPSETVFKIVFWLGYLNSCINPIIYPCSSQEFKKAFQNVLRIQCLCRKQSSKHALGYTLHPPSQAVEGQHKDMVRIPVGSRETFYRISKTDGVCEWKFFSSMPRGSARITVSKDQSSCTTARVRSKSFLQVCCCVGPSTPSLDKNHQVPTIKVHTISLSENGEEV

Homo sapiens [7] = species: Homo sapiens; assay: Selectivity ratio of EC50 for human alpha1A-adrenergic receptor to EC50 for human beta3-adrenergic receptor
[8] = biological target: T2, Alpha-2A adrenergic receptor (Homo sapiens, UniProt P08913); assay: Agonist activity at human alpha2A-adrenergic receptor
T2 sequence (P08913 whole entry): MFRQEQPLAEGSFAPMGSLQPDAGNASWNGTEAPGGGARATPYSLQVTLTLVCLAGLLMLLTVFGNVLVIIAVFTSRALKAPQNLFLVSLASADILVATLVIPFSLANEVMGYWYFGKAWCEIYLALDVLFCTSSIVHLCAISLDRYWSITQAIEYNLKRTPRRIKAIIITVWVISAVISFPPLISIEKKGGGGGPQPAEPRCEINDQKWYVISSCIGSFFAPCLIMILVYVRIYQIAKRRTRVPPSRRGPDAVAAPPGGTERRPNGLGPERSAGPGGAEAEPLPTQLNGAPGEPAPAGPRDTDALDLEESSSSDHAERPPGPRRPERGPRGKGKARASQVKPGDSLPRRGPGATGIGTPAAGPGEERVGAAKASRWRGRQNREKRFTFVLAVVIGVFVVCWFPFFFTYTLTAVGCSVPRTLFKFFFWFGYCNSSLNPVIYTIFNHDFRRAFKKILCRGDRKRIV

[9] = biological target: T3, Alpha-2B adrenergic receptor (Homo sapiens, UniProt P18089); assay: Agonist activity at human alpha2B-adrenergic receptor
T3 sequence (P18089 whole entry): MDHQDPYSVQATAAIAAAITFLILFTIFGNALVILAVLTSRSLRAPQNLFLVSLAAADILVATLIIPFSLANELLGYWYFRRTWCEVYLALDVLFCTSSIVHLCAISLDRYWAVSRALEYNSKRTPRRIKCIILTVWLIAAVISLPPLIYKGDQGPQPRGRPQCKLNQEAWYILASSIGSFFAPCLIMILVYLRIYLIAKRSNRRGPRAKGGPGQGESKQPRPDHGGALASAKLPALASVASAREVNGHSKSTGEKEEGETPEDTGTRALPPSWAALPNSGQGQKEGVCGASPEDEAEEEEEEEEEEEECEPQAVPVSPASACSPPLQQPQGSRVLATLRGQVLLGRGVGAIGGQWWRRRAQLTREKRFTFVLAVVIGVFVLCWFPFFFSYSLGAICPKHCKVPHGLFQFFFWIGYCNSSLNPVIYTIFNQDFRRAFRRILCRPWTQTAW

[10] = biological target: T4, Alpha-2C adrenergic receptor (Homo sapiens, UniProt P18825); assay: Agonist activity at human alpha2C-adrenergic receptor
T4 sequence (P18825 whole entry): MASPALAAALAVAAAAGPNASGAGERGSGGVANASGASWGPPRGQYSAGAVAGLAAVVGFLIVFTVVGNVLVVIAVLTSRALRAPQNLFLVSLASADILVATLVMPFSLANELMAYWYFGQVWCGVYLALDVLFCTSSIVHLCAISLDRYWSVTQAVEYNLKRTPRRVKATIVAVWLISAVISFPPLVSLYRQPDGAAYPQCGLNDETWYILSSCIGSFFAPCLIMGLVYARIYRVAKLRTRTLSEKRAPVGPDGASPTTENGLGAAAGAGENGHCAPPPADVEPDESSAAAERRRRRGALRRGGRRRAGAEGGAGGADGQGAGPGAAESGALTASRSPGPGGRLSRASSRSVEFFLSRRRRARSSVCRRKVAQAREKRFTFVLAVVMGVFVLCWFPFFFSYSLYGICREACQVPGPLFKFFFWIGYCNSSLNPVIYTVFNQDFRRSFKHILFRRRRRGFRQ

Sequence of Beta-3 adrenergic receptor (P13945 whole entry, looked up): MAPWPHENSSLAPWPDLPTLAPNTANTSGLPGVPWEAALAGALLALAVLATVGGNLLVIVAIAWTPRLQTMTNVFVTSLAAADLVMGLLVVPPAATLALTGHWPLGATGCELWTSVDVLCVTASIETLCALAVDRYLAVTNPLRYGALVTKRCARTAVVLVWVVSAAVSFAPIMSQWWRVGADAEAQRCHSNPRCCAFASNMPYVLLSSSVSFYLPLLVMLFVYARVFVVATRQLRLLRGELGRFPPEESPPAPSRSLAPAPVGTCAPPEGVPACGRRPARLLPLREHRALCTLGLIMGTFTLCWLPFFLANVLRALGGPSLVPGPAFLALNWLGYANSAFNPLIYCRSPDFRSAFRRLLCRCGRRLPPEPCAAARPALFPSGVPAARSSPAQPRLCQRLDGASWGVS

- Intrinsic activity [1]: 82%
- EC50 [2]: > 10 µM
- Intrinsic activity [3]: 4%
- Ratio EC50 (Homo sapiens [4]): > 476
- Ratio EC50 (Homo sapiens [5]): > 476
- Intrinsic activity [6]: 71%
- Ratio EC50 (Homo sapiens [7]): 10
- EC50 [8]: > 10 µM
- EC50 [9]: > 10 µM
- EC50 [10]: > 10 µM
Compound: Cc1n[nH]c2cc(OCCNC[C@H](O)c3cccc(NS(C)(=O)=O)c3)ccc12
